According to ChEMBL document CHEMBL4689842, “EUbOPEN Chemogenomics Library wave 1” (2021):

Test system: Fibroblast
Assay: Multiplex assay against human fibroblast
Format: toxicity, cell-based
How it was run: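 Four dyes were applied at seeding to live cells: Hoechst33342, BioTracker Green Microtubule Cytoskeleton Dye, MitoTracker Red and Annexin V Alexa Fluor 680. Imaging after compound addition used a CQ1 microscope at 37°C and 5% CO2. CellPathfinder machine-learning gating then sorted cells into Hoechst high-intensity objects or normal cells, normal cells into healthy, pyknosed or fragmented nuclei, and pyknosed cells into mitotic or apoptotic, with tubulin, mitochondrial-mass and membrane-permeability phenotypes given as per cents of healthy-nucleus cells.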

[1] = 12 h, 1 µM, compound concentration 1 uM, replicate 1
[2] = 12 h, 1 µM, compound concentration 1 uM, replicate 2
[3] = 12 h, 10 µM, compound concentration 10 uM, replicate 1
[4] = 12 h, 10 µM, compound concentration 10 uM, replicate 2
[5] = 24 h, 1 µM, compound concentration 1 uM, replicate 1
[6] = 24 h, 1 µM, compound concentration 1 uM, replicate 2
[7] = 24 h, 10 µM, compound concentration 10 uM, replicate 1
[8] = 24 h, 10 µM, compound concentration 10 uM, replicate 2
[9] = 48 h, 1 µM, compound concentration 1 uM, replicate 1
[10] = 48 h, 1 µM, compound concentration 1 uM, replicate 2
[11] = 48 h, 10 µM, compound concentration 10 uM, replicate 1
[12] = 48 h, 10 µM, compound concentration 10 uM, replicate 2

Structure (SMILES): Cl.Cl.Nc1ncnc2c1c(-c1cccc(OCc3ccccc3)c1)cn2[C@H]1C[C@@H](CN2CCC2)C1
- Population Apoptotic (%) [1]: 70%
- Population Fragmented Nuclei (%) [1]: 31%
- Population Healthy Nuclei (%) [1]: 48%
- Population Hoechst High Intensity Objects (%) [1]: 22%
- Population Membrane Permeable-Phenotype (%) [1]: 21%
- Population Mitochondria Different-Phenotype (%) [1]: 9%
- Population Mitotic Cells (%) [1]: 29%
- Population Normal (%) [1]: 77%
- Population Pyknosed Nuclei (%) [1]: 20%
- Population Tubulin-Different-Phenotype (%) [1]: 53%
- Total Cell Count [1]: 109
- Population Apoptotic (%) [2]: 29%
- Population Fragmented Nuclei (%) [2]: 11%
- Population Healthy Nuclei (%) [2]: 67%
- Population Hoechst High Intensity Objects (%) [2]: 6%
- Population Membrane Permeable-Phenotype (%) [2]: 3%
- Population Mitochondria Different-Phenotype (%) [2]: 71%
- Population Mitotic Cells (%) [2]: 70%
- Population Normal (%) [2]: 93%
- Population Tubulin-Different-Phenotype (%) [2]: 52%
- Total Cell Count [2]: 55
- Population Apoptotic (%) [3]: 60%
- Population Fragmented Nuclei (%) [3]: 24%
- Population Healthy Nuclei (%) [3]: 39%
- Population Hoechst High Intensity Objects (%) [3]: 38%
- Population Membrane Permeable-Phenotype (%) [3]: 9%
- Population Mitochondria Different-Phenotype (%) [3]: 50%
- Population Mitotic Cells (%) [3]: 40%
- Population Normal (%) [3]: 61%
- Population Pyknosed Nuclei (%) [3]: 36%
- Population Tubulin-Different-Phenotype (%) [3]: 77%
- Total Cell Count [3]: 222
- Population Apoptotic (%) [4]: 85%
- Population Fragmented Nuclei (%) [4]: 22%
- Population Healthy Nuclei (%) [4]: 47%
- Population Hoechst High Intensity Objects (%) [4]: 8%
- Population Membrane Permeable-Phenotype (%) [4]: 77%
- Population Mitochondria Different-Phenotype (%) [4]: 97%
- Population Mitotic Cells (%) [4]: 14%
- Population Normal (%) [4]: 91%
- Population Pyknosed Nuclei (%) [4]: 29%
- Population Tubulin-Different-Phenotype (%) [4]: 97%
- Total Cell Count [4]: 90
- Population Apoptotic (%) [5]: 53%
- Population Fragmented Nuclei (%) [5]: 29%
- Population Healthy Nuclei (%) [5]: 57%
- Population Hoechst High Intensity Objects (%) [5]: 26%
- Population Membrane Permeable-Phenotype (%) [5]: 18%
- Population Mitochondria Different-Phenotype (%) [5]: 3%
- Population Mitotic Cells (%) [5]: 46%
- Population Normal (%) [5]: 73%
- Population Pyknosed Nuclei (%) [5]: 12%
- Population Tubulin-Different-Phenotype (%) [5]: 53%
- Total Cell Count [5]: 141
- Population Apoptotic (%) [6]: 28%
- Population Fragmented Nuclei (%) [6]: 13%
- Population Healthy Nuclei (%) [6]: 64%
- Population Hoechst High Intensity Objects (%) [6]: 6%
- Population Membrane Permeable-Phenotype (%) [6]: 4%
- Population Mitochondria Different-Phenotype (%) [6]: 68%
- Population Mitotic Cells (%) [6]: 71%
- Population Normal (%) [6]: 93%
- Population Pyknosed Nuclei (%) [6]: 21%
- Population Tubulin-Different-Phenotype (%) [6]: 39%
- Total Cell Count [6]: 50
- Population Apoptotic (%) [7]: 84%
- Population Fragmented Nuclei (%) [7]: 18%
- Population Healthy Nuclei (%) [7]: 40%
- Population Hoechst High Intensity Objects (%) [7]: 48%
- Population Membrane Permeable-Phenotype (%) [7]: 5%
- Population Mitochondria Different-Phenotype (%) [7]: 59%
- Population Mitotic Cells (%) [7]: 15%
- Population Normal (%) [7]: 51%
- Population Pyknosed Nuclei (%) [7]: 41%
- Population Tubulin-Different-Phenotype (%) [7]: 67%
- Total Cell Count [7]: 178
- Population Apoptotic (%) [8]: 92%
- Population Fragmented Nuclei (%) [8]: 21%
- Population Healthy Nuclei (%) [8]: 35%
- Population Hoechst High Intensity Objects (%) [8]: 9%
- Population Membrane Permeable-Phenotype (%) [8]: 93%
- Population Mitochondria Different-Phenotype (%) [8]: 96%
- Population Mitotic Cells (%) [8]: 7%
- Population Normal (%) [8]: 90%
- Population Pyknosed Nuclei (%) [8]: 42%
- Population Tubulin-Different-Phenotype (%) [8]: 96%
- Total Cell Count [8]: 104
- Population Apoptotic (%) [9]: 83%
- Population Fragmented Nuclei (%) [9]: 36%
- Population Healthy Nuclei (%) [9]: 56%
- Population Hoechst High Intensity Objects (%) [9]: 28%
- Population Membrane Permeable-Phenotype (%) [9]: 12%
- Population Mitotic Cells (%) [9]: 16%
- Population Normal (%) [9]: 71%
- Population Pyknosed Nuclei (%) [9]: 6%
- Population Tubulin-Different-Phenotype (%) [9]: 33%
- Total Cell Count [9]: 132
- Population Apoptotic (%) [10]: 50%
- Population Fragmented Nuclei (%) [10]: 32%
- Population Healthy Nuclei (%) [10]: 65%
- Population Hoechst High Intensity Objects (%) [10]: 22%
- Population Membrane Permeable-Phenotype (%) [10]: 9%
- Population Mitochondria Different-Phenotype (%) [10]: 5%
- Population Mitotic Cells (%) [10]: 50%
- Population Normal (%) [10]: 77%
- Population Pyknosed Nuclei (%) [10]: 1%
- Population Tubulin-Different-Phenotype (%) [10]: 54%
- Total Cell Count [10]: 145
- Population Apoptotic (%) [11]: 94%
- Population Fragmented Nuclei (%) [11]: 34%
- Population Healthy Nuclei (%) [11]: 25%
- Population Hoechst High Intensity Objects (%) [11]: 32%
- Population Membrane Permeable-Phenotype (%) [11]: 0%
- Population Mitochondria Different-Phenotype (%) [11]: 79%
- Population Mitotic Cells (%) [11]: 5%
- Population Normal (%) [11]: 67%
- Population Pyknosed Nuclei (%) [11]: 40%
- Population Tubulin-Different-Phenotype (%) [11]: 79%
- Total Cell Count [11]: 139
- Population Apoptotic (%) [12]: 81%
- Population Fragmented Nuclei (%) [12]: 14%
- Population Healthy Nuclei (%) [12]: 34%
- Population Hoechst High Intensity Objects (%) [12]: 47%
- Population Membrane Permeable-Phenotype (%) [12]: 9%
- Population Mitochondria Different-Phenotype (%) [12]: 68%
- Population Mitotic Cells (%) [12]: 18%
- Population Normal (%) [12]: 52%
- Population Pyknosed Nuclei (%) [12]: 51%
- Population Tubulin-Different-Phenotype (%) [12]: 63%
- Total Cell Count [12]: 122
